Data set [1] has as its system Ca^2+- and ATP-sensitive nonselective cation channels (CA-NSCs). Put plainly: Excised inside-out patch recording of CA-NSC channel gating. It is filed as biochemical, rat.
Data set [2] is described as follows: Decay of decavanadate in bath solution measured by photometry. In kind it is physicochemical. The settings on record: pH = 7.1, T = 25°C. An outline of the steps:
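DV stock is 50 mM Na3VO4 brought to pH 2.0, kept at +4°C, used within 24 h and diluted into bath under 90 min before use. Spectra of 1 mM Na3VO4 in bath (pH 7.1, 25°C) are taken 0–8 h after preparation against a boiled same-composition blank. DV is tracked as peak absorbance at ~390 nm, and the decay is single-exponential fitted.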

In data set [3] the test system is Ca^2+- and ATP-sensitive nonselective cation channels (CA-NSCs). In kind it is biochemical, rat. An outline of the steps:
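Inside-out patches from rat brain capillary endothelial cells, cultured 5–6 d, at 25°C. Pipette: 140 mM NaCl, 30 μM benzamil, pH 7.4. Bath: 140 mM KCl or NMDG-Cl, pH 7.1, plus 1 mM CaCl2. i(V) is recorded ± 70 μM DV. KCl data get linear fits; NMDG data get GHK fits with asymptotic negative-potential slope. Currents at −40 mV ± 1 mM nucleotide are normalized to in-patch control and Hill-fitted.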

Data set [4] has the same test system. The settings on record: read-out: [Ca2+]i required for half-maximal activation; freshly excised channels; ref Csanády and Adam-Vizi, 2003; cited from earlier work.
Where [5] appears, read: 70 μM DV, NaCl pipette, KCl bath.

Molecules are shown by their SMILES. Values joined by “and” are separate entries in the source; they are usually repeats but may differ in a detail not shown here. Equal entries are not always repeated. Where two headings read alike, the source gives them in different places.

For the compound `[O]=[V]([O-])([O-])[O][V]1(=[O])[O][V]2(=[O])[O][V](=[O])([O][V](=[O])([O-])[O-])[O][V](=[O])([O]2)[O][V]2(=[O])[O][V](=[O])([O][V](=[O])([O-])[O-])[O][V](=[O])([O]1)[O]2` (stereo not drawn) [DV, decavanadate], the “Increase of K1/2 for stimulation of Po caused by nucleotide” value in data set [1] (1 mM ADP vs control) is reported as roughly 80 ×; in data set [1] (1 mM AMP vs control) it was roughly 270 ×; in data set [1] (1 mM ATP vs control), roughly 35 ×. In addition, the EC50 worked out at 90 nM in data set [1] (read-out: K1/2 for stimulation of Po, 1 mM Ca2+ i, −40 mV, no nucleotides) and 1700 ± 300 nM in data set [3] (read-out: K1/2 for stimulation of single-channel conductance, no nucleotides (control), −40 mV). In data set [2], the “Time constant of decay in bath solution” value is given as roughly 4 h. In addition, in data set [3] (setting [5]), the “Increase of single-channel (slope) conductance relative to control” value is 34 ± 2% and ~30%. In addition, in data set [3] (setting [5]), the Reversal potential is reported as −1 ± 2 mV. The Slope conductance in data set [3] (setting [5]) was found to be 42 ± 3 pS. In addition, the “Asymptotic conductance at negative potentials” value in data set [3] (70 μM DV, NaCl pipette, NMDG-Cl bath, n = 3) came out at 36 ± 0.5 pS. Moreover, in data set [3] (higher), the “K1/2 for conductance relative to K1/2 for stimulation of gating” value is recorded as roughly 20 fold.

For `[Ca+2]` [Ca^2+], in data set [4], the EC50 is roughly 20000 nM.
